Test results taken from ChEMBL document CHEMBL1124035, “1-Amino-substituted 4-methyl-5H-pyrido[4,3-b]indoles (gamma-carbolines) as tricyclic analogues of ellipticines: a new class of antineoplastic agents” (1988).
Values joined by “and” are separate entries in the source; they are usually repeats but may differ in a detail not shown here. Equal entries are not always repeated.

Experiments:
Mus musculus [1] = assay: Antitumor activity against P388 leukemia in mice at a dose of 5 mg/kg administered intraperitoneally for 5 days; type: functional; conditions: route intraperitoneal
How it was run: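 CDF1 hybrid male or female mice, 10 per group, were inoculated ip on day 0 with 10^6 viable P388 leukemia cells. Drug in distilled water was given ip (0.1 mL/10 g body weight) daily on days 1-5, with vehicle, 5-fluorouracil and BD 84 controls given the same way. T/C = median survival of treated/controls × 100; T/C > 128% counted as significant.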

Mus musculus [2] = assay: Weight change in g when a dose of 1.25 mg/kg administered intraperitoneally to B16 melanoma infected mice; type: functional; conditions: route intraperitoneal
How it was run: (§1)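 Hybrid BDF1 mice were inoculated ip at D0 with 0.5 mL of B16 melanoma homogenate (1 g tumor in 10 mL physiological serum). Drug was given ip daily on days 1-9, with cis-platinum 0.5 mg/kg as positive control on the same schedule.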

Mus musculus [3] = assay: Antitumor activity against B16 melanoma cells at a dose of 2.5 mg/kg administered intraperitoneally to mice; type: functional; conditions: route intraperitoneal
How it was run: (§2)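 Hybrid BD F1 mice were inoculated ip at D0 with 0.5 mL of B16 melanoma homogenate (1 g tumor in 10 mL physiological serum). Drugs were given ip daily D1-9. Cisplatin 0.5 mg/kg was the positive control under the same schedule.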

Mus musculus [4] = assay: Antitumor activity against P388 leukemia in mice at a dose of 10 mg/kg administered intraperitoneally for 5 days; type: functional; conditions: route intraperitoneal
How it was run: (§3)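 CDF1 hybrid male or female mice, 10 per group, were inoculated ip with 10^6 viable P388 cells on day 0. Drugs in distilled water were given ip (0.1 mL/10 g body weight) daily D1-5. Vehicle, 5-fluorouracil and BD 84 were given the same way. T/C = median survival day of treated / controls × 100; T/C > 128% was significant; cures counted at D60.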

Mus musculus [5] = assay: Survivors at day 60 when a dose of 10 mg/kg to B16 melanoma infected mice; 0/10
Mus musculus [6] = assay: Survivors at day D30 when a dose of 40 mg/kg administered intravenously to L1210 leukemia mice model; 0/10; type: functional; conditions: route intravenous
Calf thymus DNA = assay: Apparent DNA affinity constant; type: nucleic-acid assay; conditions: Bos taurus
How it was run: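 Apparent DNA affinity constant was measured by competition with ethidium bromide. Buffer was 20 mM Na2HPO4/NaH2PO4, 0.1 M NaCl, 1 mM EDTA, pH 7.4, with calf thymus DNA at 10 μg/mL. Values are given in 10^6 M⁻¹.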

Mus musculus [7] = assay: Weight change in g when a dose of 10 mg/kg administered intraperitoneally to P388 leukemia model; type: functional; conditions: route intraperitoneal
How it was run: (§4)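 P388 model with a single ip dose. Mice (10 per group) were inoculated ip at D0 with 10^6 P388 cells and given one ip drug dose at D1. Body-weight change (g), median survival day, T/C and survivors at D30 were recorded.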

Mus musculus [8] = assay: Median survival day in P388 leukemia model when a dose of 20 mg/kg administered intraperitoneally; type: functional; conditions: route intraperitoneal
How it was run: (§5)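 P388 leukaemia in CDF1 hybrid mice, 10 per group. At D0, 10^6 viable cells were inoculated ip, followed by a single ip dose of drug in distilled water on D1. Weight change, median survival day, T/C (treated/control median survival × 100) and survivors at D30 were recorded. Controls were 20 mice.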

Mus musculus [9] = assay: Antitumor activity against B16 melanoma cells at a dose of 1.25 mg/kg administered intraperitoneally to mice; type: functional; conditions: route intraperitoneal; how it was run: as §2
Mus musculus [10] = assay: Weight change in g when a dose of 20 mg/kg administered intraperitoneally to P388 leukemia model; type: functional; conditions: route intraperitoneal; how it was run: as §4
Mus musculus [11] = assay: Antitumor activity against P388 leukemia in mice at a dose of 2.5 mg/kg administered intraperitoneally for 5 days; type: functional; conditions: route intraperitoneal; how it was run: as §3
Mus musculus [12] = assay: Median survival day in L1210 leukemia mice model when a dose of 40 mg/kg administered intravenously; type: functional; conditions: route intravenous
How it was run: (§6)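 L1210 leukaemia in CDF1 hybrid male or female mice, 10 per group. At D0, 10^5 viable cells were inoculated ip, followed by a single iv dose on D1. Median survival day was recorded, and T/C was calculated as treated/control median survival × 100.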

Mus musculus [13] = assay: Weight change in g when a dose of 80 mg/kg administered intraperitoneally to P388 leukemia model; type: functional; conditions: route intraperitoneal
How it was run: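 P388 leukemia cells (10^6 viable) inoculated ip on day 0 into CDF1 hybrid male or female mice, 10 per test group. Drug dissolved in distilled water and given as a single ip dose on day 1. Body weight change (g) recorded for each dose group, alongside median survival day, T/C and survivors at D30, against vehicle controls (20 mice).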

Mus musculus [14] = assay: Median survival day in P388 leukemia model when a dose of 10 mg/kg administered intraperitoneally; type: functional; conditions: route intraperitoneal; how it was run: as §5
Mus musculus [15] = assay: Survivors at day 30 when a dose of 10 mg/kg to P388 leukemia model; 0/10; type: functional; how it was run: as §5
Mus musculus [16] = assay: Antitumor activity against B16 melanoma cells at a dose of 10 mg/kg administered intraperitoneally to mice; type: functional; conditions: route intraperitoneal; how it was run: as §2
L1210 = assay: Ability to reduce the cell count to 50% in L1210 culture cells; type: functional; conditions: Mus musculus, read-out: ID50 (the source's name)
How it was run: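 L1210 cells in exponential growth in RPMI 1640 with 2 mM glutamine, penicillin/streptomycin and 10% FCS, 37 °C, 5% CO2. Drugs dissolved in distilled water were added to cells at 0.8 × 10^5 cells/mL for 48 h, then cells were counted. ID50 is the concentration halving cell proliferation versus controls, from regression of dose-response data; mean of two independent experiments.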

Mus musculus [17] = assay: Median survival day of L1210 (iv) to L1210 leukemia model when a dose of 20 mg/kg administered intravenously to mice; type: functional; how it was run: as §6
Mus musculus [18] = assay: Antitumor activity against B16 melanoma cells at a dose of 5 mg/kg administered intraperitoneally to mice; type: functional; conditions: route intraperitoneal; how it was run: as §2
Mus musculus [19] = assay: Survivors at day D38 when a dose of 50 mg/kg administered intravenously to C38 adenocarcinoma mice model on D1 when tested in 10 mice; type: functional; conditions: route intravenous
How it was run: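 Hybrid BDF1 mice, 10 per test, were implanted sc with a standard 3-mm³ fragment of C38 colon adenocarcinoma. Drug was given iv either on D1 alone or on D2 and D9. Animals were followed per NCI (Geran) protocol.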

Mus musculus [20] = assay: […] in C38 adenocarcinoma cell line when a dose of 25 mg/kg administered intravenously in mice; type: functional, MC-38; conditions: route intravenous
How it was run: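 C38 colon adenocarcinoma in hybrid BD F1 mice, 10 per test. A standard 3-mm³ tumour fragment was implanted sc. Drugs were given iv at the stated doses on D1 or on D2 + D9, following the Geran et al. NCI protocol.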

Mus musculus [21] = assay: Survivors at day 60 when a dose of 10 mg/kg to B16 melanoma infected mice; 4/10; type: functional
Mus musculus [22] = assay: Weight change in g when a dose of 2.5 mg/kg administered intraperitoneally in B-16 melanoma infected mice; type: functional; conditions: route intraperitoneal; how it was run: as §1
Mus musculus [23] = assay: Weight change in g when a dose of 10 mg/kg administered intraperitoneally in B-16 melanoma infected mice; type: functional; conditions: route intraperitoneal; how it was run: as §1

Row | SMILES | T/C (Mus musculus [1]) | Weight change (Mus musculus [2]) | T/C (Mus musculus [4]) | K aff (Calf thymus DNA) | Weight change (Mus musculus [7]) | Median survival day (Mus musculus [8]) | T/C (Mus musculus [9]) | Weight change (Mus musculus [10]) | T/C (Mus musculus [11]) | Median survival day (Mus musculus [14]) | Survivors (Mus musculus [15]) | T/C (Mus musculus [16]) | IC50 (L1210) | T/C (Mus musculus [18]) | T/C (Mus musculus [3]) | further results
1 | CCN(CC)CCCNc1ncc(C)c2c1c1cc(O)ccc1n2C | 166% | -2.5 g | 205% | 240000 M⁻¹ | -0.6 g | 20.8 | 133% | -1.2 g | 149% | 17.8 | 0 | 79% | 30 nM | – | – | T/C (Mus musculus [3]; 2.5 mg/kg): 145% and 170%; Survivors (Mus musculus [5]): 0; Survivors (Mus musculus [6]): 0; Median survival day (Mus musculus [12]): 13.3; Weight change (Mus musculus [13]; dose 20 mg/kg, in the assay text read “20 mg/kg” for “80 mg/kg”): -1.2 g
2 | Cc1cnc(NCCCN(C)C)c2c3cc(O)ccc3n(C)c12 | 236% | 1 g | – | 270000 M⁻¹ | – | – | 123% | – | 184% | – | – | 48% | 10 nM | 206% | 134% | Median survival day (Mus musculus [17]): 14; Survivors (Mus musculus [19]): 10; Median tumoral volume (Mus musculus [20]): 0 cm*3
3 | CCN(CC)CCCNc1[nH]cc(C)c2nc3ccc(O)cc3c1-2 | 170% | – | 185% | 200000 M⁻¹ | 1.2 g | 16.25 | – | 0.2 g | 162% | 15.1 | 0 | 205% | 60 nM | 174% | 124% | Survivors (Mus musculus [21]): 4; Weight change (Mus musculus [22]): 3.6 g; Weight change (Mus musculus [13]): -1.7 g; Weight change (Mus musculus [23]): 1.6 g
